In ChEMBL document CHEMBL2346587, “Design, synthesis, and evaluation of a water-soluble antofine analogue with high antiproliferative and antitumor activity” (Bioorg Med Chem, 2013):
Active and inactive are the calls of the source. No cut-off for these calls is given here.

What was measured:
A549 [1] = assay: Inhibition of AKT/mTOR signaling in human A549 cells assessed as inhibition of eIF4E phosphorylation at 50 to 400 nM after 24 hrs by Western blot analysis; format: cell-based
Procedure, shortened: (§1)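 A549 cells plated at 3 × 10^5 per 60 mm dish, grown 24 h, then exposed to a concentration series for 24 h. Lysed in boiling SDS sample buffer with NaF and orthovanadate; protein by BCA; 25–50 µg run on 8–15% SDS-PAGE, transferred to PVDF, blocked in 5% milk/PBST, primary antibodies overnight at 4 °C, secondary 1–2 h, ECL detection.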

A549 [2] = assay: Cell cycle arrest in human A549 cells assessed as accumulation at sub-G1 phase at 100 nM after 24 hrs by flow cytometry (reference value: 1.40 %); format: functional
A549 [3] = assay: Antitumor activity against human A549 cells xenografted in athymic nu/nu BALB/c mouse assessed as inhibition of tumor growth at 10 mg/kg, ip administered 35 days post-implantation 3 times a week relative to control; format: functional; details: 840 h, route intraperitoneal, read-out: TGI
Procedure, shortened: (§2)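 Female athymic BALB/c nu/nu mice, six weeks old; 2 × 10^6 A549 or A549-Pa cells in 0.1 mL RPMI injected s.c. into right flank on day 0. Dosing began at 95–100 mm3 tumour volume: drug in 1% cremophore in PBS given i.p. three times weekly; controls got vehicle; five mice/group. Tumour volume tracked every 3–5 days; tumours excised and weighed at end; sections immunostained for Ki-67.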

A549 [4] = assay: Cell cycle arrest in human A549 cells assessed as accumulation at S phase at 100 nM after 24 hrs by flow cytometry (reference value: 13.38 %); format: functional
A549 [5] = assay: Cell cycle arrest in human A549 cells assessed as accumulation at S phase at 50 nM after 24 hrs by flow cytometry (reference value: 13.38 %); format: functional
A549 [6] = assay: Antitumor activity against paclitaxel-resistant human A549 cells xenografted in athymic nu/nu BALB/c mouse assessed as inhibition of tumor growth at 10 mg/kg, ip administered 35 days post-implantation 3 times a week relative to control; format: functional; details: 840 h, route intraperitoneal, read-out: TGI; procedure, shortened: as §2
A549 [7] = assay: Inhibition of AKT phosphorylation at T308 residue in human A549 cells at 50 to 400 nM after 24 hrs by Western blot analysis; format: cell-based; procedure, shortened: as §1
A549 [8] = assay: Cell cycle arrest in human A549 cells assessed as accumulation at sub-G1 phase at 400 nM after 24 hrs by flow cytometry (reference value: 1.40 %); format: functional
A549 [9] = assay: Cell cycle arrest in human A549 cells assessed as accumulation at G2/M phase at 400 nM after 24 hrs by flow cytometry (reference value: 22.84 %); format: functional
A549 [10] = assay: Inhibition of AKT/c-myc signaling in human A549 cells assessed as reduction in CDK4 protein expression at 50 to 400 nM after 24 hrs by Western blot analysis; format: cell-based; procedure, shortened: as §1
A549 [11] = assay: Cell cycle arrest in human A549 cells assessed as accumulation at S phase at 200 nM after 24 hrs by flow cytometry (reference value: 13.38 %); format: functional
[12] = target: ATP-dependent translocase ABCB1 (Homo sapiens, UniProt P08183); assay: Inhibition of P-gp activity in human paclitaxel-resistant A549 cells potentiation of 10 uM paclitaxel-induced cytotoxicity at 0.2 uM by SRB assay; format: cell-based; details: a549, 0.2 µM
Procedure, shortened: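 A549-Pa cells plated at 5 × 10^4 cells/well and co-treated for 48 h with the compound (0–200 nM) plus paclitaxel or gefitinib; growth inhibition by SRB assay. Combination index computed at the 50% inhibition level as CI = D1/(Dx)1 + D2/(Dx)2, comparing combined versus single-agent concentrations.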

SNU-638 = assay: Cytotoxicity against human SNU638 cells after 72 hrs by SRB assay; format: functional, cell-based; details: SNU-638, 72 h
Procedure, shortened: (§3)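 SRB growth assay: 5 × 10^3 cells/well exposed to a concentration series for 72 h; fixed in 10% TCA 30 min at 4 °C, stained with 0.4% SRB in 1% acetic acid 30 min, dye dissolved in 10 mM Tris pH 10.0, absorbance at 515 nm. Viability relative to vehicle control; IC50 by non-linear regression; at least three experiments. A549-Pa is a paclitaxel-resistant A549 subline.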

A549 [13] = assay: Cell cycle arrest in human A549 cells assessed as accumulation at G0/G1 phase at 100 nM after 24 hrs by flow cytometry (reference value: 62.38 %); format: functional
A549 [14] = assay: Inhibition of P-gp protein expression level in human paclitaxel-resistant A549 cells at 50 to 200 nM after 48 hrs by Western blot analysis; format: functional, cell-based
Procedure, shortened: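 A549-Pa cells, with parent A549 for comparison, were exposed to compound for 48 h. Lysates were made in boiling SDS sample buffer and protein measured by BCA. Equal protein (25–50 µg) was run on 8–15% SDS-PAGE, transferred to PVDF and blocked in 5% milk/PBST. Anti-P-gp primary was applied overnight at 4 °C, then secondary antibody and ECL detection.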

A549 [15] = assay: Cell cycle arrest in human A549 cells assessed as accumulation at sub-G1 phase at 200 nM after 24 hrs by flow cytometry (reference value: 1.40 %); format: functional
HCT-15 = assay: Cytotoxicity against human HCT15 cells after 72 hrs by SRB assay; format: functional, cell-based; details: HCT-15, 72 h; procedure, shortened: as §3
[16] = target: TCF4/beta-catenin (Homo sapiens) (UniProt P35222+Q9NQB0); assay: Inhibition of transcription activity of […]/TCF4 (unknown origin) expressed in HEK293 cells after 24 hrs by luciferase reporter gene assay; format: cell-based
Procedure, shortened: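 HEK293 cells were co-transfected for 24 h with 100 ng TOPflash β-catenin/Tcf reporter and 5 ng pRL-SV40. Graded compound concentrations were then added for 24 h. Firefly activity was read with a dual-luciferase system and normalized to Renilla. Significance was tested against DMSO control.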

SK-HEP1 = assay: Cytotoxicity against human SKHEP1 cells after 72 hrs by SRB assay; format: functional, cell-based; details: SK-HEP1, 72 h; procedure, shortened: as §3
A549 [17] = assay: Cell cycle arrest in human A549 cells assessed as accumulation at G0/G1 phase at 50 nM after 24 hrs by flow cytometry (reference value: 62.38 %); format: functional
[18] = Inhibition of Wnt signaling in human A549 cells assessed as reduction in cyclin D1 protein expression at 50 to 400 nM after 24 hrs by Western blot analysis; format: cell-based
Procedure, shortened: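 A549 cells were seeded at 3 × 10^5 per 60 mm dish, grown 24 h, then given graded compound concentrations for 24 h. Lysis was in boiling SDS buffer, with BCA protein assay. 25–50 µg per lane was run on 8–15% SDS-PAGE and blotted to PVDF. Primary antibodies (1:1000–1:2000) went on overnight at 4 °C, then secondary and ECL read-out.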

Mus musculus = assay: Toxicity in paclitaxel-resistant human A549 cells xenografted athymic nu/nu BALB/c mouse assessed as body weight change at 5 to 10 mg/kg, ip administered 3 times a week; format: organism-based; parameters: dose 5-10 mg/kg, route intraperitoneal; details: in vivo
Procedure, shortened: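 Six-week-old female BALB/c nu/nu mice received 2 × 10^6 A549-Pa cells in 0.1 mL RPMI subcutaneously in the right flank. Dosing began at 95–100 mm3 tumor volume, with five mice per group randomized. Compound in 1% cremophore/PBS was given intraperitoneally three times weekly; controls received equal vehicle volume. Body weight and overt toxicity were monitored.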

Sequence of ATP-dependent translocase ABCB1 (P08183 whole entry): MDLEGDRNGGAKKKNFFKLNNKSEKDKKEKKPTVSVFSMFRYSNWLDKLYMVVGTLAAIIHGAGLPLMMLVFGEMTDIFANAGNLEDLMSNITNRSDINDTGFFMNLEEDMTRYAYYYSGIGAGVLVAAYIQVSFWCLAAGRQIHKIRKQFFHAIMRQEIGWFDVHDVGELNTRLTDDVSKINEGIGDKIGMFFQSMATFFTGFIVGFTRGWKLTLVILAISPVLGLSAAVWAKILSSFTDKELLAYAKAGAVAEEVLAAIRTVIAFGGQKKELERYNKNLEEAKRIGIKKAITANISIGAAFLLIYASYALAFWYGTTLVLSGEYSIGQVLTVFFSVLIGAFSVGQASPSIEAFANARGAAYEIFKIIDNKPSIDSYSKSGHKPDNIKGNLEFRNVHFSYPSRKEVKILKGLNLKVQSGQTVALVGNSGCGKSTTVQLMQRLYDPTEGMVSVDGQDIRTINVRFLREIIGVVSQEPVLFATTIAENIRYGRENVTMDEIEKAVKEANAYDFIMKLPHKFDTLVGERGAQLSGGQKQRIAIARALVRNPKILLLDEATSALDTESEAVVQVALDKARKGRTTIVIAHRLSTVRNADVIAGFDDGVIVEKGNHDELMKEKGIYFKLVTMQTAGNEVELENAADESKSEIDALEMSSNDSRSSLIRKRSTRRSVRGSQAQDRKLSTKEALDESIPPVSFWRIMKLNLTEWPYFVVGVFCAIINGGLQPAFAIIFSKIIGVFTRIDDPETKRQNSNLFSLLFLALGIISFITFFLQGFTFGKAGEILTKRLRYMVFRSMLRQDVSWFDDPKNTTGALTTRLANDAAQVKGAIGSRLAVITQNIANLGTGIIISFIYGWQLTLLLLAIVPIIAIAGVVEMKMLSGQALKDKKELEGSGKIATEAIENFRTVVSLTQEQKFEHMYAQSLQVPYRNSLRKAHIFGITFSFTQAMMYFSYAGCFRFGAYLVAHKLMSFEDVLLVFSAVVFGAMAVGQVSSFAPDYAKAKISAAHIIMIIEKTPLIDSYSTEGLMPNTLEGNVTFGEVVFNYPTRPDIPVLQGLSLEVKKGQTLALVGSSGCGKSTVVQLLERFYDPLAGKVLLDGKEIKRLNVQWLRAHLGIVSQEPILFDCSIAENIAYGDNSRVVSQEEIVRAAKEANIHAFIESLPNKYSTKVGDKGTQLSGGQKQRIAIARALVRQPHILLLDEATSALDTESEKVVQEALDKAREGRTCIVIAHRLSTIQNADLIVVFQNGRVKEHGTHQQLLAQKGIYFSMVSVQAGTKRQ

Question: For `COc1ccc2c3c(c4cc(OC)c(OC)cc4c2c1)C[C@@]1(CO)CCCN1C3`, which inhibition (A549 [1]) is on record?
Answer: Active

Question: And the Activity (A549 [2])?
Answer: 2.31%

Question: And the inhibition in vivo at 10 mg/kg (A549 [3])?
Answer: 60.7%

Question: And the Activity (A549 [4])?
Answer: 10.78%

Question: And the Activity (A549 [5])?
Answer: 12.08%

Question: And the inhibition in vivo at 10 mg/kg (A549 [6])?
Answer: 54.8%

Question: What about the inhibition (A549 [7]) of the same molecule?
Answer: Active

Question: What about the Activity (A549 [8]) of the same molecule?
Answer: 1.21%

Question: What about the Activity (A549 [9]) of the same molecule?
Answer: 20.41%

Question: And the inhibition (A549 [10])?
Answer: Active

Question: And the Activity (A549 [11])?
Answer: 10.94%

Question: And the “fractional inhibitory concentration index (FICI)” value [12]?
Answer: 0.413

Question: And the IC50 (SNU-638)?
Answer: 80 nM

Question: And the Activity (A549 [13])?
Answer: 68.38%

Question: What about the inhibition (A549 [14]) of the same molecule?
Answer: Active

Question: And the Activity (A549 [15])?
Answer: 1.29%

Question: What about the IC50 (HCT-15) of the same molecule?
Answer: 160 nM

Question: And the inhibition [16]?
Answer: Dose-dependent effect

Question: What about the IC50 (SK-HEP1) of the same molecule?
Answer: 60 nM

Question: And the Activity (A549 [17])?
Answer: 66.07%

Question: What about the inhibition [18] of the same molecule?
Answer: Active

Question: What about the Activity (Mus musculus) of the same molecule?
Answer: Non-toxic
